One compound from ChEMBL document CHEMBL1129287, “Substituted xanthines, pteridinediones, and related compounds as potential antiinflammatory agents. Synthesis and biological evaluation of inhibitors of tumor necrosis factor alpha” (J Med Chem, 1996) can be followed below.

SMILES strings stand for the structures.

This assay deals with Mus musculus. The experiment in a line: Percent protection against TNF-alpha induced leukopenia in mice at a dose of 50 mg/Kg. It is filed as functional. The method in brief:
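Mice given compound intraperitoneally in 250 uL saline, then 60 min later […] LPS in saline, ip. Blood was taken 2 h after LPS by retro-orbital puncture into heparinized tubes. Nucleated cells were counted, with neutrophil content as the leukopenia read-out.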

Compound `CCCn1c(=O)n(CCCC(=O)OCC)c(=O)c2nccnc21` returned a Protection of 60%.
